Results on four compounds are retold here after ChEMBL document CHEMBL1142454, “Synthesis and evaluation of novel 4-amino-4,6-androstadiene-3,17-dione: an analog of formestane” (2008).

Holding throughout (format): functional
Common to all, as to design: scale not given: the % may be the effect or the level left

In one test the test system is DU-145. In words: Antitumor activity against human DU145 cells assessed as reduction of cell growth at 10 uM after 48 hrs by SRB assay. The gist of the method: (§1)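 NCI 60-cell-line primary screen, single dose 10^-5 M (final). Cells grown in RPMI 1640 with 5% FBS and 2 mM L-glutamine, seeded at 5000–40,000 cells/well and preincubated 24 h at 37 °C, 5% CO2. Compound is dissolved in DMSO, diluted in medium with gentamicin, and exposed 48 h. Cells are fixed with 10% TCA (final) and stained with 0.4% SRB; absorbance is read at 515 nm. Readout is growth percentage.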
(Sulforhodamine B stains cellular protein and so reports cell mass.)

In the next test the test system is UACC-62. In words: Antitumor activity against human UACC-62 cells assessed as reduction of cell growth at 10 uM after 48 hrs by SRB assay. An outline of the steps: (§2)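 NCI-60 one-dose primary screen at 10^-5 M final. Cells grown in RPMI 1640 with 5% FBS and 2 mM L-glutamine, plated at 5000–40,000 cells/well and preincubated 24 h at 37 °C, 5% CO2. Drug stocks in DMSO, diluted in medium with gentamicin. Exposure 48 h, then fixed in situ with TCA (10% final) for 60 min at 4 °C. Stained with 0.4% SRB in 1% acetic acid, bound dye solubilized in 10 mM trizma base, absorbance read at 515 nm. Reported as mean growth percent; negative values indicate cell kill.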

The subject of the next test is UACC-257. In words: Antitumor activity against human UACC-257 cells assessed as reduction of cell growth at 10 uM after 48 hrs by SRB assay. An outline of the steps: as §2
In another test the test system is SK-MEL-5. The experiment in a line: Antitumor activity against human SK-MEL-5 cells assessed as reduction of cell growth at 10 uM after 48 hrs by SRB assay. The gist of the method: as §1
The subject of a further test is Malme-3M. The experiment in a line: Antitumor activity against human MALME-3M cells assessed as reduction of cell growth at 10 uM after 48 hrs by SRB assay. The gist of the method:
as §1

The next test has as its system UO-31. In words: Antitumor activity against human UO-31 cells assessed as reduction of cell growth at 10 uM after 48 hrs by SRB assay. The gist of the method:
as §2

The test system of the next test is K562. The experiment in a line: Antitumor activity against human K-562 cells assessed as reduction of cell growth at 10 uM after 48 hrs by SRB assay. The gist of the method: as §1
The subject of the next test is OVCAR-8. The experiment in a line: Antitumor activity against human OVCAR8 cells assessed as reduction of cell growth at 10 uM after 48 hrs by SRB assay. An outline of the steps: as §1
A further test relates to IGROV-1. The experiment in a line: Antitumor activity against human IGROV1 cells assessed as reduction of cell growth at 10 uM after 48 hrs by SRB assay. The gist of the method:
as §1

Another test concerns BT-549. The experiment in a line: Antitumor activity against human BT-549 cells assessed as reduction of cell growth at 10 uM after 48 hrs by SRB assay. The gist of the method: as §1
Another test has as its system HT-29. The experiment in a line: Antitumor activity against human HT-29 cells assessed as reduction of cell growth at 10 uM after 48 hrs by SRB assay. An outline of the steps: as §1
Test [1] is described as follows: Antitumor activity against human HCT 116 cells assessed as reduction of cell growth at 10 uM after 48 hrs by SRB assay. An outline of the steps: as §1
In a further test the test system is HCC 2998. The experiment in a line: Antitumor activity against human HCC2998 cells assessed as reduction of cell growth at 10 uM after 48 hrs by SRB assay. The gist of the method: as §1
For another test, the system named is NCI-H460. The experiment in a line: Antitumor activity against human NCI-H460 cells assessed as reduction of cell growth at 10 uM after 48 hrs by SRB assay. An outline of the steps:
as §1

A further test has as its system NCI-H322M. The experiment in a line: Antitumor activity against human NCI-H322M cells assessed as reduction of cell growth at 10 uM after 48 hrs by SRB assay. An outline of the steps:
as §1

Another test concerns SF-268. The experiment in a line: Antitumor activity against human SF-268 cells assessed as reduction of cell growth at 10 uM after 48 hrs by SRB assay. The gist of the method:
as §1

Another test relates to SF-295. The experiment in a line: Antitumor activity against human SF-295 cells assessed as reduction of cell growth at 10 uM after 48 hrs by SRB assay. An outline of the steps:
as §1

A further test relates to SF-539. The experiment in a line: Antitumor activity against human SF-539 cells assessed as reduction of cell growth at 10 uM after 48 hrs by SRB assay. The gist of the method:
as §1

A further test concerns SNB-19. The experiment in a line: Antitumor activity against human SNB-19 cells assessed as reduction of cell growth at 10 uM after 48 hrs by SRB assay. An outline of the steps:
as §1

A further test concerns SNB-75. The experiment in a line: Antitumor activity against human SNB75 cells assessed as reduction of cell growth at 10 uM after 48 hrs by SRB assay. An outline of the steps: as §1
The next test concerns RPMI-8226. In words: Antitumor activity against human RPMI 8226 cells assessed as reduction of cell growth at 10 uM after 48 hrs by SRB assay. The gist of the method: as §1

Regarding `C[C@]12CC[C@H]3[C@@H](CCC4=CC(=O)CC[C@@]43CF)[C@@H]1CCC2=O`, the Activity in the test on DU-145 worked out at 116.2%; with UACC-62, 114.6%; in the test with UACC-257, 97.04%; in the test on SK-MEL-5, 108.7%; in the test on Malme-3M it was 94.17%; with UO-31 it was 87.76%. For the same compound, the Activity in the test on K562 was determined as 93.48%; in the test with OVCAR-8 it was 94.26%; with IGROV-1 it was 62.42%; with BT-549, 97.23%; in the test with HT-29, 116.4%; in test [1], 110.19%. Moreover, the Activity with HCC 2998 is 139.86%; in the test with NCI-H460 it was 108.88%; with NCI-H322M it was 101.55%; with SF-268 it was 109.8%; in the test with SF-295 it was 106.3%; in the test on SF-539, 105.8%. The Activity in the test on SNB-19 was found to be 109.3%; with SNB-75, 90.07%.
As to `C[C@]12CCC(=O)C(Oc3ccccc3)=C1CC[C@@H]1[C@@H]2CC[C@]2(C)C(=O)CC[C@@H]12`, the Activity in the test with DU-145 worked out at 107.32%; in the test on UACC-62 it was 87.46%; with UACC-257, 108.45%; in the test on SK-MEL-5, 94.23%; with Malme-3M, 120.52%; in the test on UO-31, 76.98%. The Activity came to 87.07% in the test with RPMI-8226; 86.08% in the test on K562; 93.48% in the test on OVCAR-8; 55.73% in the test on IGROV-1; 110.1% with BT-549; 100.27% in the test with HT-29. Besides, the Activity in [1] was 99.87%; with HCC 2998, 128.78%; in the test with NCI-H460, 77.42%; in the test on NCI-H322M, 106.72%; in the test with SF-268, 113.44%; in the test on SF-295, 124.31%. The values for the Activity in the test with SF-539, in the test on SNB-19 and in the test with SNB-75 were 106.75%, 114.92% and 91.11%, respectively.
Turning to `CCOC1=C2CC[C@@H]3[C@H](CC[C@]4(C)C(=O)CC[C@@H]34)[C@@]2(C)CCC1=O`, the Activity with DU-145 turned out to be 123.2%; in the test on UACC-62, 90.78%; with UACC-257, 117.1%; in the test with SK-MEL-5, 99.39%; in the test on Malme-3M, 87.47%; in the test with UO-31 it was 85.82%. In addition, the Activity in the test with K562 was found to be 94.09%; in the test on OVCAR-8, 98.96%; in the test on IGROV-1 it was 85.75%; in the test with BT-549 it was 93.87%; in the test on HT-29, 98.16%; in test [1], 103.2%. Further, the Activity in the test on HCC 2998 came out at 125.75%; in the test with NCI-H460, 83.36%; in the test with NCI-H322M, 95.97%; in the test with SF-268 it was 128.3%; in the test with SF-295 it was 114%; in the test on SF-539 it was 111.3%. Moreover, the Activity is 112.3% in the test on SNB-19 and 79.71% in the test on SNB-75.
On to `C[C@]12CCC(=O)C(N)=C1C=C[C@@H]1[C@@H]2CC[C@]2(C)C(=O)CC[C@@H]12.Cl`, for which the Activity in the test with DU-145 is recorded as 62.36%; with UACC-62, 81.02%; in the test on UACC-257, 86.69%; with SK-MEL-5, 69.71%; with Malme-3M it was 70.81%; in the test with UO-31 it was 64.59%. For the same compound, the Activity with RPMI-8226 was -18.11%; in the test on K562, -26.94%; with OVCAR-8 it was 44.03%; with IGROV-1, 49.46%; in the test on BT-549, 82.63%; with HT-29, 51.17%. Also, the Activity in test [1] is 6.15%; in the test on HCC 2998, 96.01%; in the test with NCI-H460, 83.77%; with NCI-H322M, 88.38%; with SF-268 it was 89.03%; in the test on SF-295, 105.1%. In addition, the Activity with SF-539 stood at 82.75%; with SNB-19, 102.8%; in the test on SNB-75 it was 94.19%.
